# Activity calls are given as the source filed them. The rule behind the calls is not given here.
# Experiments:
# Plasmodium falciparum [1] = test: Antimalarial activity against Plasmodium falciparum K1 by automated image mining based cytological profiling assay; type: functional, organism-based
# Summary of the method: (§1)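 Parasite cultures in 384-well format, read by automated imaging. Infected erythrocytes detected by DAPI nuclear staining against WGA-AlexaFluor 488 host-cell stain, and viability by Mitotracker Red CMXRos. Total culture parasitaemia quantified. EC50 given as mean±SD of two independent experiments, each in duplicate.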
# Plasmodium falciparum [2] = test: Antimalarial activity against tightly synchronized Plasmodium falciparum K1 assessed as parasite stage accumulation index at trophozoites stages at 10 uM treated at 30 hrs post-invasion for continuous duration of 36 hrs by automated image mining based cytological profiling assay; type: functional
# Summary of the method: (§2)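 Tightly synchronized cultures exposed to 10 µM final from 6 hpi (early ring), 18 hpi (late ring) or 30 hpi (mid-trophozoite) for a continuous 36 h. Erythrocytes stained with WGA-AlexaFluor 488, parasite nuclei with DAPI, functional mitochondria with Mitotracker Red CMXRos. Stages (early rings, late rings, trophozoites, schizonts) classified by nuclear spot number and size. Viable parasitaemia and stage accumulation index obtained by automated image analysis.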
# Plasmodium falciparum [3] = test: Antimalarial activity against tightly synchronized Plasmodium falciparum K1 assessed as parasite stage accumulation index at early ring stages at 10 uM treated at 6 hrs post-invasion for continuous duration of 36 hrs by automated image mining based cytological profiling assay; type: functional; summary of the method: as §2
# Plasmodium falciparum [4] = test: Antimalarial activity against Plasmodium falciparum W2 assessed as reduction in parasite stage accumulation index at 10 uM treated at 42 hrs post-invasion for 24 hrs by automated image mining based cytological profiling assay; type: functional, organism-based
# Summary of the method: (§3)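 Tightly synchronized cultures exposed from the 42 hpi mid-schizont point for 24 h to 10 µM final. Host cells stained with wheat germ agglutinin-AlexaFluor 488, parasite nuclei with DAPI and live-parasite mitochondria with Mitotracker Red CMXRos. Infected and viable parasitaemia and stage proportions quantified by automated image mining. Stage accumulation indices and parasitaemia reduction index derived.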
# Plasmodium falciparum [5] = test: Antimalarial activity against tightly synchronized Plasmodium falciparum K1 assessed as parasite stage accumulation index at schizonts stages at 10 uM treated at 30 hrs post-invasion for continuous duration of 36 hrs by automated image mining based cytological profiling assay; type: functional; summary of the method: as §2
# Plasmodium falciparum [6] = test: Antimalarial activity against Plasmodium falciparum W2 assessed as increase in schizonts parasite stage accumulation index at 10 uM treated at 42 hrs post-invasion for 24 hrs by automated image mining based cytological profiling assay; type: functional, organism-based; summary of the method: as §3
# Plasmodium falciparum [7] = test: Antimalarial activity against tightly synchronized Plasmodium falciparum HB3 assessed as parasite stage accumulation index at schizonts stages at 10 uM treated at 18 hrs post-invasion for continuous duration of 36 hrs by automated image mining based cytological profiling assay; type: functional; summary of the method: as §2
# Plasmodium falciparum [8] = test: Antimalarial activity against tightly synchronized Plasmodium falciparum W2 assessed as parasite stage accumulation index at trophozoites stages at 10 uM treated at 30 hrs post-invasion for continuous duration of 36 hrs by automated image mining based cytological profiling assay; type: functional; summary of the method: as §2
# Plasmodium falciparum [9] = test: Antimalarial activity against tightly synchronized Plasmodium falciparum K1 assessed as parasite stage accumulation index at schizonts stages at 10 uM treated at 18 hrs post-invasion for continuous duration of 36 hrs by automated image mining based cytological profiling assay; type: functional; summary of the method: as §2
# Plasmodium falciparum [10] = test: Antimalarial activity against tightly synchronized Plasmodium falciparum HB3 assessed as parasite stage accumulation index at trophozoites stages at 10 uM treated at 18 hrs post-invasion for continuous duration of 36 hrs by automated image mining based cytological profiling assay; type: functional; summary of the method: as §2
# Plasmodium falciparum [11] = test: Antimalarial activity against tightly synchronized Plasmodium falciparum K1 assessed as parasite stage accumulation index at late ring stages at 10 uM treated at 18 hrs post-invasion for continuous duration of 36 hrs by automated image mining based cytological profiling assay; type: functional; summary of the method: as §2
# Plasmodium falciparum [12] = test: Antimalarial activity against tightly synchronized Plasmodium falciparum K1 assessed as parasite stage accumulation index at trophozoites stages at 10 uM treated at 18 hrs post-invasion for continuous duration of 36 hrs by automated image mining based cytological profiling assay; type: functional; summary of the method: as §2
# Plasmodium falciparum [13] = test: Antimalarial activity against Plasmodium falciparum HB3 by automated image mining based cytological profiling assay; type: functional; summary of the method: as §1
# Plasmodium falciparum [14] = test: Antimalarial activity against tightly synchronized Plasmodium falciparum W2 assessed as parasite stage accumulation index at trophozoites stages at 10 uM treated at 6 hrs post-invasion for continuous duration of 36 hrs by automated image mining based cytological profiling assay; type: functional
# Plasmodium falciparum [15] = test: Antimalarial activity against tightly synchronized Plasmodium falciparum W2 assessed as parasite stage accumulation index at early ring stages at 10 uM treated at 6 hrs post-invasion for continuous duration of 36 hrs by automated image mining based cytological profiling assay; type: functional; summary of the method: as §2
# Plasmodium falciparum [16] = test: Antimalarial activity against tightly synchronized Plasmodium falciparum HB3 assessed as parasite stage accumulation index at schizonts stages at 10 uM treated at 6 hrs post-invasion for continuous duration of 36 hrs by automated image mining based cytological profiling assay; type: functional; summary of the method: as §2
# Plasmodium falciparum [17] = test: Antimalarial activity against tightly synchronized Plasmodium falciparum K1 assessed as parasite stage accumulation index at schizonts stages at 10 uM treated at 6 hrs post-invasion for continuous duration of 36 hrs by automated image mining based cytological profiling assay; type: functional; summary of the method: as §2
# Plasmodium falciparum [18] = test: Antimalarial activity against tightly synchronized Plasmodium falciparum HB3 assessed as parasite stage accumulation index at late ring stages at 10 uM treated at 6 hrs post-invasion for continuous duration of 36 hrs by automated image mining based cytological profiling assay; type: functional; summary of the method: as §2
# Plasmodium falciparum [19] = test: Antimalarial activity against Plasmodium falciparum HB3 assessed as reduction in parasite stage accumulation index at 10 uM treated at 42 hrs post-invasion for 24 hrs by automated image mining based cytological profiling assay; type: functional; summary of the method: as §3
# Plasmodium falciparum [20] = test: Antimalarial activity against tightly synchronized Plasmodium falciparum HB3 assessed as parasite stage accumulation index at trophozoites stages at 10 uM treated at 6 hrs post-invasion for continuous duration of 36 hrs by automated image mining based cytological profiling assay; type: functional; summary of the method: as §2
# Plasmodium falciparum [21] = test: Antimalarial activity against tightly synchronized Plasmodium falciparum HB3 assessed as parasite stage accumulation index at late ring stages at 10 uM treated at 18 hrs post-invasion for continuous duration of 36 hrs by automated image mining based cytological profiling assay; type: functional; summary of the method: as §2
# Plasmodium falciparum [22] = test: Antimalarial activity against tightly synchronized Plasmodium falciparum W2 assessed as parasite stage accumulation index at late ring stages at 10 uM treated at 18 hrs post-invasion for continuous duration of 36 hrs by automated image mining based cytological profiling assay; type: functional; summary of the method: as §2
# Plasmodium falciparum [23] = test: Antimalarial activity against Plasmodium falciparum W2 by automated image mining based cytological profiling assay; type: functional, organism-based; summary of the method: as §1
# Plasmodium falciparum [24] = test: Antimalarial activity against tightly synchronized Plasmodium falciparum K1 assessed as parasite stage accumulation index at trophozoites stages at 10 uM treated at 6 hrs post-invasion for continuous duration of 36 hrs by automated image mining based cytological profiling assay; type: functional
# Plasmodium falciparum [25] = test: Antimalarial activity against Plasmodium falciparum HB3 assessed as increase in schizonts parasite stage accumulation index at 10 uM treated at 42 hrs post-invasion for 24 hrs by automated image mining based cytological profiling assay; type: functional; summary of the method: as §3
# Plasmodium falciparum [26] = test: Antimalarial activity against Plasmodium falciparum K1 assessed as increase in schizonts parasite stage accumulation index at 10 uM treated at 42 hrs post-invasion for 24 hrs by automated image mining based cytological profiling assay; type: functional, organism-based; summary of the method: as §3
# Plasmodium falciparum [27] = test: Antimalarial activity against tightly synchronized Plasmodium falciparum W2 assessed as parasite stage accumulation index at trophozoites stages at 10 uM treated at 18 hrs post-invasion for continuous duration of 36 hrs by automated image mining based cytological profiling assay; type: functional
# Plasmodium falciparum [28] = test: Antimalarial activity against Plasmodium falciparum K1 assessed as reduction in parasite stage accumulation index at 10 uM treated at 42 hrs post-invasion for 24 hrs by automated image mining based cytological profiling assay; type: functional, organism-based; summary of the method: as §3
# Plasmodium falciparum [29] = test: Antimalarial activity against tightly synchronized Plasmodium falciparum W2 assessed as parasite stage accumulation index at schizonts stages at 10 uM treated at 6 hrs post-invasion for continuous duration of 36 hrs by automated image mining based cytological profiling assay; type: functional; summary of the method: as §2
# Plasmodium falciparum [30] = test: Antimalarial activity against tightly synchronized Plasmodium falciparum W2 assessed as parasite stage accumulation index at schizonts stages at 10 uM treated at 30 hrs post-invasion for continuous duration of 36 hrs by automated image mining based cytological profiling assay; type: functional
# Plasmodium falciparum [31] = test: Antimalarial activity against tightly synchronized Plasmodium falciparum HB3 assessed as parasite stage accumulation index at early ring stages at 10 uM treated at 6 hrs post-invasion for continuous duration of 36 hrs by automated image mining based cytological profiling assay; type: functional
# Plasmodium falciparum [32] = test: Antimalarial activity against tightly synchronized Plasmodium falciparum K1 assessed as parasite stage accumulation index at late ring stages at 10 uM treated at 6 hrs post-invasion for continuous duration of 36 hrs by automated image mining based cytological profiling assay; type: functional
# Plasmodium falciparum [33] = test: Antimalarial activity against tightly synchronized Plasmodium falciparum W2 assessed as parasite stage accumulation index at late ring stages at 10 uM treated at 6 hrs post-invasion for continuous duration of 36 hrs by automated image mining based cytological profiling assay; type: functional
# Plasmodium falciparum [34] = test: Antimalarial activity against tightly synchronized Plasmodium falciparum W2 assessed as parasite stage accumulation index at schizonts stages at 10 uM treated at 18 hrs post-invasion for continuous duration of 36 hrs by automated image mining based cytological profiling assay; type: functional
# Plasmodium falciparum [35] = test: Antimalarial activity against tightly synchronized Plasmodium falciparum HB3 assessed as parasite stage accumulation index at schizonts stages at 10 uM treated at 30 hrs post-invasion for continuous duration of 36 hrs by automated image mining based cytological profiling assay; type: functional
smiles,measurement,setting,value
COc1ccc(CO[C@H]([C@H](OCc2ccc(OC)cc2)c2cnc(N(C)C)nc2)[C@@H](CO)OS(C)(=O)=O)cc1,EC50,Plasmodium falciparum [1],5030 nM
COc1ccc(CO[C@H]([C@H](COS(C)(=O)=O)N=[N+]=[N-])[C@H](OCc2ccc(OC)cc2)c2cnc(N(C)C)nc2)cc1,EC50,Plasmodium falciparum [1],11700 nM
C[C@@H]1CC[C@H]2[C@@H](C)C(=O)O[C@@H]3O[C@@]4(C)CC[C@@H]1[C@]32OO4 [ARTEMISININ],Activity,Plasmodium falciparum [2],1.09
same,Activity,Plasmodium falciparum [3],1.96
same,inhibition,Plasmodium falciparum [4],Active
same,Activity,Plasmodium falciparum [5],0.31
same,inhibition,Plasmodium falciparum [6],Active
same,Activity,Plasmodium falciparum [7],0.47
same,Activity,Plasmodium falciparum [8],1.51
same,Activity,Plasmodium falciparum [9],0.26
same,Activity,Plasmodium falciparum [10],1.06
same,Activity,Plasmodium falciparum [11],2.52
same,Activity,Plasmodium falciparum [12],0.7
same,EC50,Plasmodium falciparum [13],18 nM
same,Activity,Plasmodium falciparum [14],0.81
same,Activity,Plasmodium falciparum [15],2.06
same,Activity,Plasmodium falciparum [16],0.11
same,Activity,Plasmodium falciparum [17],0.17
same,Activity,Plasmodium falciparum [18],3.53
same,inhibition,Plasmodium falciparum [19],Active
same,Activity,Plasmodium falciparum [20],0.37
same,Activity,Plasmodium falciparum [21],4.4
same,Activity,Plasmodium falciparum [22],2.01
same,EC50,Plasmodium falciparum [23],11 nM
same,Activity,Plasmodium falciparum [24],0.51
same,inhibition,Plasmodium falciparum [25],Active
same,EC50,Plasmodium falciparum [1],3 nM
same,inhibition,Plasmodium falciparum [26],Active
same,Activity,Plasmodium falciparum [27],1.06
same,inhibition,Plasmodium falciparum [28],Active
same,Activity,Plasmodium falciparum [29],0.47
same,Activity,Plasmodium falciparum [30],1.05
COc1ccc(CO[C@@H]([C@H](COCc2ccccc2)N=[N+]=[N-])[C@H](OCc2ccc(OC)cc2)c2cnc(N(C)C)nc2)cc1,EC50,Plasmodium falciparum [1],1420 nM
COc1ccc(CO[C@@H]([C@H](CO)N=[N+]=[N-])[C@H](OCc2ccc(OC)cc2)c2cnc(N(C)C)nc2)cc1,EC50,Plasmodium falciparum [1],5450 nM
COc1ccc(CO[C@@H]([C@H](O)COC(c2ccccc2)(c2ccccc2)c2ccccc2)[C@H](OCc2ccc(OC)cc2)c2cnc(N(C)C)nc2)cc1,EC50,Plasmodium falciparum [1],200 nM
COc1ccc(CO[C@H]([C@H](O)COC(c2ccccc2)(c2ccccc2)c2ccccc2)[C@H](OCc2ccc(OC)cc2)c2cnn(C)c2)cc1,EC50,Plasmodium falciparum [1],478 nM
CCN(CC)CCCC(C)Nc1ccnc2cc(Cl)ccc12 (configuration not stated) [CHLOROQUINE],Activity,Plasmodium falciparum [2],0.75
same,Activity,Plasmodium falciparum [3],1.72
same,Activity,Plasmodium falciparum [31],1.82
same,Activity,Plasmodium falciparum [5],0.56
same,Activity,Plasmodium falciparum [7],0.82
same,Activity,Plasmodium falciparum [8],1.26
same,Activity,Plasmodium falciparum [9],0.37
same,Activity,Plasmodium falciparum [10],1.85
same,Activity,Plasmodium falciparum [11],1.38
same,Activity,Plasmodium falciparum [12],1.22
same,EC50,Plasmodium falciparum [13],33 nM
same,Activity,Plasmodium falciparum [14],0.65
same,Activity,Plasmodium falciparum [15],1.78
same,Activity,Plasmodium falciparum [32],1.62
same,Activity,Plasmodium falciparum [16],0.2
same,Activity,Plasmodium falciparum [17],0.25
same,Activity,Plasmodium falciparum [18],3.05
same,Activity,Plasmodium falciparum [33],1.51
same,Activity,Plasmodium falciparum [20],0.52
same,Activity,Plasmodium falciparum [21],2.17
same,Activity,Plasmodium falciparum [22],1.82
same,Activity,Plasmodium falciparum [34],1.64
same,EC50,Plasmodium falciparum [23],221 nM
same,EC50,Plasmodium falciparum [1],208 nM
same,Activity,Plasmodium falciparum [35],1.83
same,Activity,Plasmodium falciparum [29],0.53

# Reference: ChEMBL document CHEMBL3352416, “Discovery of carbohybrid-based 2-aminopyrimidine analogues as a new class of rapid-acting antimalarial agents using image-based cytological profiling assay” (J Med Chem, 2014)
